Assays:
[1] = hydrolysis controlled; cited from earlier work
[2] = cited from earlier work; for renal excretion (share of dose): 100 mg dose, as OSTC or as unchanged drug
[3] = assay type: in vivo; conditions: human, plasma, po, 75 mg, 75 mg oral, fed, healthy Indian subjects, mean ±SD; for AUC(0-t): AUC 0–48, reference formulation (TAMIFLU); for AUC(0-inf): reference formulation (TAMIFLU); for half-life: t1/2, reference formulation (TAMIFLU)
In short: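 Healthy Indian volunteers (n=42), fed, single oral 75 mg capsule of test compound, test and reference formulations over two periods. Blood taken 0–48 h into K3EDTA tubes on ice (<10 °C). Plasma mixed 95:5 v/v with dichlorvos stock (4 mg/mL) and stored at −20 °C, then below −70 °C. Parent and carboxylate metabolite measured by validated LC–MS/MS. Calibration ranges were 0.5–200 and 2.0–800 ng/mL.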

[4] = Stability of analytes in spiked human plasma and wet extract; assay type: physicochemical; conditions: for Mean stability sample ±SD: n=6
In short: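 Human blank plasma spiked at LQC (OST/OSTC 1.5/6.0 ng/mL) and HQC (160/640 ng/mL), with dichlorvos as esterase inhibitor. Bench top (room temperature), autosampler (wet extract), freeze-thaw and long term (−20 °C, −70 °C) stability were tested, six replicates per level. Samples were thawed in an ice bath below 10 °C and extracted. Stability was read as analyte/IS area ratio by LC–MS/MS against freshly prepared comparison standards.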

[5] = cited from earlier work
[6] = Bench top stability (ambient temperature), 12 h, HQC (160/640 ng/mL OST/OSTC)
[7] = Bench top stability (ambient temperature), 12 h, HQC, vs comparison samples
[8] = Bench top stability (ambient temperature), 12 h, LQC (1.5/6.0 ng/mL OST/OSTC)
[9] = Bench top stability (ambient temperature), 12 h, LQC, vs comparison samples
[10] = Freeze & thaw stability in plasma, 5 cycles, −20 °C, HQC
[11] = Freeze & thaw stability in plasma, 5 cycles, −20 °C, LQC
[12] = Freeze & thaw stability in plasma, 5 cycles, −70 °C, HQC
[13] = Freeze & thaw stability in plasma, 5 cycles, −70 °C, LQC
[14] = Long term stability in plasma: 61 days, −20 °C, HQC
[15] = Long term stability in plasma: 61 days, −20 °C, LQC
[16] = Long term stability in plasma: 61 days, −70 °C, HQC
[17] = Long term stability in plasma: 61 days, −70 °C, LQC
[18] = Wet extract stability (5 °C), 25 h, HQC
[19] = Wet extract stability (5 °C), 25 h, LQC
[20] = Wet extract stability (25 °C), 10 h, HQC
[21] = Wet extract stability (25 °C), 10 h, LQC
[22] = following oral administration of OST in healthy volunteers

CCOC(=O)C1=C[C@@H](OC(CC)CC)[C@H](NC(C)=O)[C@@H](N)C1 [Oseltamivir, oseltamivir]
stability of OST concentration in samples kept on ice [1]: up to 1 h
renal excretion (share of dose) [2]: 3%
AUC(0-t) [3]: 153 ± 35 ng·h/mL
AUC(0-inf) [3]: 163 ± 37 ng·h/mL
half-life [3]: 4.97 ± 3.27 h
Mean stability sample ±SD [4, 6]: 167.0 ± 9.5 ng/mL
Change (%) [4, 7]: 0.60%
Mean stability sample ±SD [4, 8]: 1.430 ± 0.043 ng/mL
Change (%) [4, 9]: 2.14%
Change (%) [4, 10]: −3.05%
Mean stability sample ±SD [4, 10]: 159.3 ± 9.1 ng/mL
Change (%) [4, 11]: −4.23%
Mean stability sample ±SD [4, 11]: 1.364 ± 0.075 ng/mL
Change (%) [4, 12]: −2.44%
Mean stability sample ±SD [4, 12]: 160.2 ± 5.4 ng/mL
Change (%) [4, 13]: 1.41%
Mean stability sample ±SD [4, 13]: 1.442 ± 0.070 ng/mL
Change (%) [4, 14]: 1.18%
Mean stability sample ±SD [4, 14]: 172.3 ± 3.9 ng/mL
Change (%) [4, 15]: −3.61%
Mean stability sample ±SD [4, 15]: 1.635 ± 0.096 ng/mL
Change (%) [4, 16]: 0.59%
Mean stability sample ±SD [4, 16]: 171.1 ± 3.7 ng/mL
Change (%) [4, 17]: −1.81%
Mean stability sample ±SD [4, 17]: 1.632 ± 0.035 ng/mL
Change (%) [4, 18]: 1.81%
Mean stability sample ±SD [4, 18]: 169.2 ± 7.4 ng/mL
Change (%) [4, 19]: 5.71%
Mean stability sample ±SD [4, 19]: 1.481 ± 0.086 ng/mL
Change (%) [4, 20]: 3.61%
Mean stability sample ±SD [4, 20]: 172.1 ± 10.4 ng/mL
Change (%) [4, 21]: 4.29%
Mean stability sample ±SD [4, 21]: 1.460 ± 0.077 ng/mL

CCC(CC)O[C@@H]1C=C(C(=O)O)C[C@H](N)[C@H]1NC(C)=O [Oseltamivir carboxylate, oseltamivir carboxylate]
protein bound [5]: about 43%
renal excretion (share of dose) [2]: 63%
time to maximum plasma levels (Cmax) [2, 22]: ≤ 5 h
time until detectable in plasma [2, 22]: about 30 min
AUC(0-t) [3]: 3900 ± 721 ng·h/mL
AUC(0-inf) [3]: 3990 ± 729 ng·h/mL
half-life [3]: 7.5 ± 0.96 h
Mean stability sample ±SD [4, 6]: 653.1 ± 23.7 ng/mL
Change (%) [4, 7]: 1.40%
Mean stability sample ±SD [4, 8]: 5.841 ± 0.495 ng/mL
Change (%) [4, 9]: 1.40%
Change (%) [4, 10]: −1.57%
Mean stability sample ±SD [4, 10]: 626.2 ± 22.7 ng/mL
Change (%) [4, 11]: −2.79%
Mean stability sample ±SD [4, 11]: 5.583 ± 0.553 ng/mL
Change (%) [4, 12]: −1.57%
Mean stability sample ±SD [4, 12]: 626.0 ± 25.6 ng/mL
Change (%) [4, 13]: 0.35%
Mean stability sample ±SD [4, 13]: 5.762 ± 0.394 ng/mL
Change (%) [4, 14]: −0.85%
Mean stability sample ±SD [4, 14]: 698.4 ± 16.6 ng/mL
Change (%) [4, 15]: 2.72%
Mean stability sample ±SD [4, 15]: 6.791 ± 0.273 ng/mL
Change (%) [4, 16]: 0.43%
Mean stability sample ±SD [4, 16]: 707.4 ± 19.0 ng/mL
Change (%) [4, 17]: −1.82%
Mean stability sample ±SD [4, 17]: 6.492 ± 0.328 ng/mL
Change (%) [4, 18]: 0.47%
Mean stability sample ±SD [4, 18]: 647.2 ± 18.2 ng/mL
Change (%) [4, 19]: 4.55%
Mean stability sample ±SD [4, 19]: 5.983 ± 0.556 ng/mL
Change (%) [4, 20]: −0.31%
Mean stability sample ±SD [4, 20]: 642.4 ± 13.4 ng/mL
Change (%) [4, 21]: 5.77%
Mean stability sample ±SD [4, 21]: 6.050 ± 0.393 ng/mL

Reference: publication PMC5760963 (Journal of Pharmaceutical Analysis, 2012)
